# Results: ChEMBL document CHEMBL2321834 (J Med Chem, 2013)
# Activity calls are given as the source filed them. The rule behind the calls is not given here.
# Key:
# [1] = target: T1, 17-beta-hydroxysteroid dehydrogenase type 1 (Homo sapiens) (UniProt P14061); conditions: at 1 µM
# T1 sequence (whole entry): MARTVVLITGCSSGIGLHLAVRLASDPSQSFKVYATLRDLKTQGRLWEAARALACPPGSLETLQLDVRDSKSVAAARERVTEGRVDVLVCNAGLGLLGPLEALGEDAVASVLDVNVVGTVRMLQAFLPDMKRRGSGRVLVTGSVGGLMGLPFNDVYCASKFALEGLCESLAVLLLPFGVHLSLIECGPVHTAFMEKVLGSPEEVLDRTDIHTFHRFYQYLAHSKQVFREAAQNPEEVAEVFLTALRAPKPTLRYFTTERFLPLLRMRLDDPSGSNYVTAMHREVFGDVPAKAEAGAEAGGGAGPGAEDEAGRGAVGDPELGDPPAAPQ
# [2] = target: T2, 17-beta-hydroxysteroid dehydrogenase type 2 (Homo sapiens) (UniProt P37059); conditions: Placenta, Microsomal, at 1 µM
# T2 sequence (whole entry): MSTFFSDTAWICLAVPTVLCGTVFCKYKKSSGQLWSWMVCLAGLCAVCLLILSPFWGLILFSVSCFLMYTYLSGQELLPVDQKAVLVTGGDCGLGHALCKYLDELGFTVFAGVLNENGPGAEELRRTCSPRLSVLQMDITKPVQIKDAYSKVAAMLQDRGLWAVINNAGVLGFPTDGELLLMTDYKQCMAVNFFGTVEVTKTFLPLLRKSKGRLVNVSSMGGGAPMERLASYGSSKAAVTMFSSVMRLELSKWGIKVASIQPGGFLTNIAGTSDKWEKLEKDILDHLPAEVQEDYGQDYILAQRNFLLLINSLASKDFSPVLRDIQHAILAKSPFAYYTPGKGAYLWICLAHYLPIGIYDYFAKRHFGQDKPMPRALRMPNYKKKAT
# [3] = target: Estrogen receptor beta (Homo sapiens) (UniProt Q92731); assay: Displacement of [3H]E2 from human recombinant ERbeta after 1 hr by scintillation counting analysis relative to E2
# Outline: (§1)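 Competitive binding assay against ERα and ERβ, with E2 as internal reference.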
# [4] = target: T3, Estrogen receptor (Homo sapiens) (UniProt P03372); assay: Displacement of [3H]E2 from human recombinant ERalpha after 1 hr by scintillation counting analysis relative to E2
# T3 sequence (whole entry): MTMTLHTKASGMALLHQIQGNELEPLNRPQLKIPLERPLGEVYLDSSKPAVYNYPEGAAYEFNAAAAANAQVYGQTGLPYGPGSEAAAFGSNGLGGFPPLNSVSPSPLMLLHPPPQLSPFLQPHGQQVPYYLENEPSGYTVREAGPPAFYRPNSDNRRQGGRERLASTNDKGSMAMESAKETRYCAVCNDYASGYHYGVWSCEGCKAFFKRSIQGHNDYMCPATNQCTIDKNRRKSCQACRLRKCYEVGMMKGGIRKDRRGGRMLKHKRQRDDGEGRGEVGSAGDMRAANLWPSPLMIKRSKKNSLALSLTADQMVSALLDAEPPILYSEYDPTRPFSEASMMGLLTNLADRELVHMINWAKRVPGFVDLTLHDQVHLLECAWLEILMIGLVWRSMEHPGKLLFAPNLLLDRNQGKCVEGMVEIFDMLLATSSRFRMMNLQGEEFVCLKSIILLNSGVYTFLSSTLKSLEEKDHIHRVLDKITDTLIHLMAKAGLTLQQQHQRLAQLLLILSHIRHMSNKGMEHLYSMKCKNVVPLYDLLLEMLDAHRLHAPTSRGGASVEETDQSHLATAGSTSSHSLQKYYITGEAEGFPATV
# Outline: as §1
# Homo sapiens = species on record: Homo sapiens; assay: Selectivity ratio of IC50 for 17beta-HSD1 in human placental microsomal fraction to IC50 for 17beta-HSD2 in human placental microsomal fraction; type: microsomes; conditions: Microsome
# [5] = target: T2, 17-beta-hydroxysteroid dehydrogenase type 2 (Homo sapiens); assay: Inhibition of 17beta-HSD2 in human MDA-MB-231 cells using [3H]E2 as substrate at 1 uM after 6 hrs by HPLC analysis; type: cell-based
# [6] = target: T4, 17-beta-hydroxysteroid dehydrogenase type 2 (Homo sapiens, UniProt P37059); assay: Inhibition of 17beta-HSD2 (unknown origin)
# T4 sequence (P37059 whole entry): T2 sequence (whole entry)
# Outline: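 Microsomal fraction of human placenta as enzyme source, incubated with tritiated E2, cofactor and inhibitor. Substrate and product separated by HPLC to give percent inhibition. IC50 determined for selected compounds.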
# [7] = target: T5, 17-beta-hydroxysteroid dehydrogenase type 1 (Homo sapiens, UniProt P14061); assay: Inhibition of 17beta-HSD1 in human placental cytosolic fraction using [3H]E1 as substrate assessed as formation of E2 by HPLC analysis
# T5 sequence (P14061 whole entry): T1 sequence (whole entry)
# [8] = target: T6, Aldo-keto reductase family 1 member C3 (Homo sapiens) (UniProt P42330); assay: Inhibition of human recombinant 17beta-HSD5 expressed in Escherichia coli using [1,2,6,7-3H]A-dione as substrate at 1 uM by scintillation counting analysis
# T6 sequence (whole entry): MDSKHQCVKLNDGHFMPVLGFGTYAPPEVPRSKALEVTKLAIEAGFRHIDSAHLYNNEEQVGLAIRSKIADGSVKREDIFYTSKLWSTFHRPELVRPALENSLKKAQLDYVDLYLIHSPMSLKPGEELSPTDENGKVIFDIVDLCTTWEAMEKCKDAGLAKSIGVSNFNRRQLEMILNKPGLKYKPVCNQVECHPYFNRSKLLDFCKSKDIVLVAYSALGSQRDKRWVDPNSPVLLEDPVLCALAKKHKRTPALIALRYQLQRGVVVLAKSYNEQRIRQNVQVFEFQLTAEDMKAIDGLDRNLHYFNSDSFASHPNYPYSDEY
# [9] = target: T7, Peroxisomal multifunctional enzyme type 2 (Homo sapiens) (UniProt P51659); assay: Inhibition of human recombinant 17beta-HSD4 SDR domain expressed in Escherichia coli using [6,7-3H]E2 as substrate at 1 uM by scintillation counting analysis
# T7 sequence (whole entry): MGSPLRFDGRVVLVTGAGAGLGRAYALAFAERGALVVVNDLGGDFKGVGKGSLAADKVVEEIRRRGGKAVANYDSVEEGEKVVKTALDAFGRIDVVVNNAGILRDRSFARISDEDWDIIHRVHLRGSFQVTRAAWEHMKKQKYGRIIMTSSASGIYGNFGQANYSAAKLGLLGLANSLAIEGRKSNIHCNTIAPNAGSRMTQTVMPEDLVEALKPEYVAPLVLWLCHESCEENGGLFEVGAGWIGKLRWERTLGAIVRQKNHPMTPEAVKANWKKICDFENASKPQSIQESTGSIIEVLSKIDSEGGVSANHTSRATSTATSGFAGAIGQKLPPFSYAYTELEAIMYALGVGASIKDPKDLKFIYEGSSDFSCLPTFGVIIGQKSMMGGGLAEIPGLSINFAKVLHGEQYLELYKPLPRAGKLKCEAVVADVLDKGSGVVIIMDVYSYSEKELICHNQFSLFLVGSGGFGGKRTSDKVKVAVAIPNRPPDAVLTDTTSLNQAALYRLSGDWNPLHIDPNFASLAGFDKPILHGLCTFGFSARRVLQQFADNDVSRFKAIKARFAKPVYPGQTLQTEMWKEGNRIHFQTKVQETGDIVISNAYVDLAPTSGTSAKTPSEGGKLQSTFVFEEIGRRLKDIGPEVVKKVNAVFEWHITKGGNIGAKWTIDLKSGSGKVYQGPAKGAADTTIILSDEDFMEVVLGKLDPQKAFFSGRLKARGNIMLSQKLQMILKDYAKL
# Estrogen receptor beta (Homo sapiens), sequence (Q92731 whole entry): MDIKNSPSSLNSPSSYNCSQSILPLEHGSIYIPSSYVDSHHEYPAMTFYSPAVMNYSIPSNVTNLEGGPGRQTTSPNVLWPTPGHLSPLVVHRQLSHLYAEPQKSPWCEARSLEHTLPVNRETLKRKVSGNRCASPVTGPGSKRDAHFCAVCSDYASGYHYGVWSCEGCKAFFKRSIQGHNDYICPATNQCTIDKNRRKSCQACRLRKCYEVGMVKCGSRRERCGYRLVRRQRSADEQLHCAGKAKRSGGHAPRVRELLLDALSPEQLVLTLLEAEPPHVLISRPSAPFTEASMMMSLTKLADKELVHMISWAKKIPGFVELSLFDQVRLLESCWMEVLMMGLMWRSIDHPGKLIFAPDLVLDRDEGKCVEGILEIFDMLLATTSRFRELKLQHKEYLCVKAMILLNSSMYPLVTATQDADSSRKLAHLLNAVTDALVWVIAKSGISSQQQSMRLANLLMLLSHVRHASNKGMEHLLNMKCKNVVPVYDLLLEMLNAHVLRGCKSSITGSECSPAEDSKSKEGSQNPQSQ
Compound,inhibition [1] [%],inhibition [2] [%],RBA [3] [%],RBA [4] [%],other results
COc1cccc(-c2ccc(C(=O)N(C)c3cccc(C(F)(F)F)c3)s2)c1,13,75,< 0.1,< 0.1,Ratio IC50 (Homo sapiens): 17
COc1cccc(N(C)C(=O)c2ccc(-c3c(F)ccc(OC)c3F)s2)c1,,,< 0.1,< 0.1,
COc1cccc(-c2cccc(C(=O)N(C)c3cccc(OC)c3)c2)c1,< 10,64,,,
COc1cccc(CCN(C)C(=O)c2ccc(-c3cccc(OC)c3)s2)c1,< 10,31,,,
CN(Cc1cccc(O)c1)C(=O)c1cccc(-c2cccc(O)c2)c1,10,60,,,
Cc1cccc(N(C)C(=O)c2ccc(-c3cccc(O)c3)s2)c1,24,71,< 0.1,< 0.1,Ratio IC50 (Homo sapiens): 11
COc1ccc(-c2ccc(C(=O)N(C)c3cccc(OC)c3)s2)cc1,,,< 0.1,< 0.1,
COc1ccc(-c2cccc(C(=O)N(C)Cc3cccc(OC)c3)c2)cc1,< 10,13,,,
COc1ccc(N(C)C(=O)c2ccc(-c3cccc(OC)c3F)s2)cc1,18,49,,,
COc1cccc(N(C)C(=O)c2ccc(-c3cccc(SC)c3)s2)c1,,,< 0.1,< 0.1,
C[C@]12CC[C@@H]3c4ccc(O)cc4CC[C@H]3[C@@H]1CC[C@@]21CCCC(=O)O1,,,,,IC50 [6]: 34 nM
COc1cccc(N(C)C(=O)c2ccc(-c3ccccc3)s2)c1,24,82,< 0.1,< 0.1,Ratio IC50 (Homo sapiens): 21
Cn1nc(-c2cccc(O)c2)nc1-c1ccc(-c2cccc(O)c2)cc1,,,,,IC50 [6]: 1400 nM
COc1cccc(-c2ccc(C(=O)N(C)c3cccc(-c4ccccc4)c3)s2)c1,50,83,< 0.1,< 0.1,Ratio IC50 (Homo sapiens): 8
COc1cccc(-c2ccc(C(=O)N(C)c3cccc(OC)c3)s2)c1,,,< 0.1,< 0.1,
CN1C(=O)C[C@@H](c2ccccc2)[C@H]1[C@H](O)c1ccc(-c2cccnc2)s1,,,,,inhibition [8]: 88%; inhibition [9]: inactive
COc1cccc(-c2ccc(C(=O)N(C)c3cccc(C)c3)s2)c1,< 10,87,< 0.1,< 0.1,Ratio IC50 (Homo sapiens): 55

# Continued, in another order:
inhibition [1] [%],inhibition [2] [%],RBA [3] [%],RBA [4] [%],Compound,other results
12,17,,,CN(CCc1cccc(O)c1)C(=O)c1ccc(-c2cccc(F)c2)s1,
< 10,11,,,CN(CCc1cccc(O)c1)C(=O)c1ccc(-c2ccccc2)s1,
< 10,,,,COc1cccc(CN(C)C(=O)c2ccc(-c3ccccc3OC)s2)c1,
16,83,,,CN(Cc1cccc(O)c1)C(=O)c1ccc(-c2ccccc2O)s1,
11,82,< 0.1,< 0.1,COc1cccc(N(C)C(=O)c2ccc(-c3cccc(N(C)C)c3)s2)c1,inhibition [5]: 71%; Ratio IC50 (Homo sapiens): 63
20,71,,,CN(Cc1cccc(O)c1)C(=O)c1ccc(-c2cccc(F)c2)s1,
< 10,< 10,,,COc1cccc(CN(C)C(=O)c2ccc(-c3ccc(C#N)cc3)s2)c1,
17,66,,,COc1cccc(N(C)C(=O)c2ccc(-c3ccc(F)c(OC)c3)s2)c1,
,,< 0.1,< 0.1,COc1cccc(-c2ccc(C(=O)N(C)c3cccc(C)c3)s2)c1F,
23,37,,,CN(CCc1cccc(O)c1)C(=O)c1ccc(-c2cccc(O)c2)s1,
11,18,,,COc1cccc(CCN(C)C(=O)c2ccc(-c3ccccc3)s2)c1,
< 10,< 10,,,COc1cccc(CCN(C)C(=O)c2ccc(-c3cccc(F)c3)s2)c1,
30,77,< 0.1,< 0.1,COc1cccc(N(C)C(=O)c2ccc(-c3ccc(OC)cc3OC)s2)c1,Ratio IC50 (Homo sapiens): 6
,,< 0.1,< 0.1,COc1cccc(N(C)C(=O)c2ccc(-c3cccc(C)c3)s2)c1,
15,72,< 0.1,< 0.1,COc1cccc(N(C)C(=O)c2ccc(-c3ccc(OC)c(F)c3)s2)c1,IC50 [7]: > 40000 nM
21,70,,,CN(Cc1cccc(O)c1)C(=O)c1ccc(-c2cccc(O)c2)s1,Ratio IC50 (Homo sapiens): 14
< 10,63,,,COc1cccc(CN(C)C(=O)c2ccc(-c3cccc(OC)c3)s2)c1,
,,< 0.1,< 0.1,COc1cccc(N(C)C(=O)c2ccc(-c3cccc(C)c3F)s2)c1,
